# Data: ChEMBL document CHEMBL1147741, “Chroman/catechol hybrids: synthesis and evaluation of their activity against oxidative stress induced cellular damage” (J Med Chem, 2006)
# pEC50, pIC50: −log10 of the molar value.
# Assays:
# [1] = test system: HT-22; assay: Inhibition of glutamate-induced oxytosis of mouse hippocampal HT22 cells; type: functional, cell-based
# Procedure, shortened: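 HT22 cells were plated at 4000 per well in phenol-red-free DMEM-HEPES with dextran-charcoal-treated FBS for 24 h. Serial compound dilutions were added with or without 5 mM glutamate for 24 h at 37 °C, and viability was read by MTT formazan conversion. EC50 is the concentration giving glutamate-exposed viability 50% of non-exposed cells; 3-7 independent experiments, mean ± SEM.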
# [2] = test system: Jurkat; assay: Activity against hydrogen peroxide induced DNA damage in Jurkat T cells; type: functional, cell-based, Homo sapiens; settings: for pIC50: Homo sapiens, Jurkat, read-out: IC50; for IC50: jurkat
# Procedure, shortened: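 Jurkat T cells (1.5 × 10⁵ per well, RPMI 1640 with 10% FCS) were preincubated 1 h at 37 °C, given compound 30 min before glucose oxidase (60 ng, about 11.8 µM H₂O₂/min), and exposed 10 min. Alkaline comet assay followed: lysis, unwinding at pH >13 for 40 min, electrophoresis at 1 V/cm for 30 min, Hoechst 33342 staining, visual scoring of 100 nucleoids. IC50 is the concentration halving strand breakage.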
# [3] = test system: Radical scavenging activity; assay: Antioxidant potency assessed chemically; type: functional
# Procedure, shortened: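 TEAC determined by the Rice-Evans and Miller method, using 0.3 mM trolox solution with data normalized to 1.0 mM trolox.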
Compound,pEC50 [1],pIC50 [2],Activity [3],IC50 [2]
COc1ccc(/C=C/c2c3c(c(C)c(C)c2OC)OC(C)(C)CC3)cc1OC,< 5.00,–,–,–
Cc1c(C)c2c(c(C)c1O)CCC(C)(C(=O)NCCN1CCN(C(=O)/C=C/c3ccc(O)c(O)c3)CC1)O2 (stereo unspecified),5.20,4.70,6.24 µM,–
Cc1c(C)c2c(c(C)c1O)CCC(C)(C(=O)NCCNCCNC(=O)/C=C/c1ccc(O)c(O)c1)O2 (stereo unspecified),< 5.00,4.30,6.33 µM,–
Cc1c(C)c2c(c(C)c1O)CCC(C)(C(=O)O)O2 (stereo unspecified) [TROLOX],–,–,1 µM,Not Active
O=C(O)/C=C/c1ccc(O)c(O)c1 [CAFFEIC ACID],–,–,1.2 µM,Not Active
Cc1c(C)c2c(c(C)c1O)CCC(C)(C(=O)NCCNC(=O)/C=C/c1ccc(O)c(O)c1)O2 (stereo unspecified),5.13,4.12,6.5 µM,–
COc1ccc(CCc2c3c(c(C)c(C)c2OC)OC(C)(C)CC3)cc1OC,5.34,–,0.05 µM,Not Active
COc1ccc(/C=C/C(=O)N2CCN(C(=O)C3(C)CCc4c(C)c(O)c(C)c(C)c4O3)CC2)cc1OC (stereo unspecified),6.19,–,1.26 µM,Not Active
Cc1c(C)c2c(c3c1OC(c1ccc(O)c(O)c1)C3)CCC(C)(C)O2 (stereo unspecified),6.00,5.00,5.9 µM,–
Cc1c(C)c2c(c(NC(=O)/C=C/c3ccc(O)c(O)c3)c1O)CCC(C)(C)O2,5.91,5.30,4.28 µM,–
COc1c(C)c(C)c2c(c1CNC(=O)/C=C/c1ccc(O)c(O)c1)CCC(C)(C)O2,5.67,6.00,3.8 µM,–
COc1c(C)c(C)c2c(c1CCc1ccc(O)c(O)c1)CCC(C)(C)O2,5.93,5.00,1.6 µM,–
Cc1c(C)c2c(c(C)c1O)CCC(C)(C(=O)N1CCN(C(=O)/C=C/c3ccc(O)c(O)c3)CC1)O2 (stereo unspecified),5.83,4.30,6.55 µM,–
COc1ccc(C#Cc2c(O)c(C)c(C)c3c2CCC(C)(C)O3)cc1OC,< 5.00,–,–,–
COc1c(C)c(C)c2c(c1C)CCC(C)(C(=O)N1CCN(C(=O)/C=C/c3ccc(O)c(O)c3)CC1)O2 (stereo unspecified),5.68,4.30,6.12 µM,–
Cc1c(C)c2c(c(C)c1O)CCC(C)(CNC(=O)/C=C/c1ccc(O)c(O)c1)O2 (stereo unspecified),5.94,4.60,6.53 µM,–
Cc1c(C)c2c(c(CCc3ccc(O)c(O)c3)c1O)CCC(C)(C)O2,6.03,5.30,3.74 µM,–
COc1c(C)c(C)c2c(c1NC(=O)/C=C/c1ccc(O)c(O)c1)CCC(C)(C)O2,< 5.00,4.70,6.53 µM,–
O=c1c(O)c(-c2ccc(O)c(O)c2)oc2cc(O)cc(O)c12 [QUERCETIN],5.53,5.30,4.3 µM,–
